Broadly, the inhibition is the percentage by which the read-out fell short of the control.

Several values for one entry are separate records, joined by “and”; a condition that tells them apart may be missing. Equal entries are not always repeated. A value given as a limit tells only on which side of the number the result lay.

This note sets out measurements from ChEMBL document CHEMBL2321737, “Selective inhibition of glycosyltransferases by bivalent imidazolium salts” (Bioorg Med Chem, 2013).

Experiment [1] deals with T1, Acetylgalactosaminyl-O-glycosyl-glycoprotein beta-1,3-N-acetylglucosaminyltransferase (Homo sapiens) (UniProt Q6ZMB0).
T1 sequence (whole entry): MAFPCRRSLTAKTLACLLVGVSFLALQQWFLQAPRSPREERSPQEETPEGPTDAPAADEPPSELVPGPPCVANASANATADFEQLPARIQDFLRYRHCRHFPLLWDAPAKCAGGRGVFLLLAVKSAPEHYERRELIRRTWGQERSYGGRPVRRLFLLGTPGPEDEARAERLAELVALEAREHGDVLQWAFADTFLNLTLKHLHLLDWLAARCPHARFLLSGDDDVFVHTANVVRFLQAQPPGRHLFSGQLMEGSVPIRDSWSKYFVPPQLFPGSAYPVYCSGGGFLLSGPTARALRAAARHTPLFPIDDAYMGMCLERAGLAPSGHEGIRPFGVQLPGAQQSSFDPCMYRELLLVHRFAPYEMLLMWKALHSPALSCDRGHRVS
Kind of experiment: Inhibition of human B3GnT6 using GalNAcalpha-Bn as substrate at 0.5 mM after 1 hr in presence of phosphatidylcholine.

Experiment [2] can be described thus: Inhibition of human GNT1 using Man3-octyl as substrate at 0.5 mM after 1 hr in presence of phosphatidylcholine.
Experiment [3] addresses T2, Beta-1,3-galactosyltransferase 5 (Homo sapiens) (UniProt Q9Y2C3).
T2 sequence (whole entry): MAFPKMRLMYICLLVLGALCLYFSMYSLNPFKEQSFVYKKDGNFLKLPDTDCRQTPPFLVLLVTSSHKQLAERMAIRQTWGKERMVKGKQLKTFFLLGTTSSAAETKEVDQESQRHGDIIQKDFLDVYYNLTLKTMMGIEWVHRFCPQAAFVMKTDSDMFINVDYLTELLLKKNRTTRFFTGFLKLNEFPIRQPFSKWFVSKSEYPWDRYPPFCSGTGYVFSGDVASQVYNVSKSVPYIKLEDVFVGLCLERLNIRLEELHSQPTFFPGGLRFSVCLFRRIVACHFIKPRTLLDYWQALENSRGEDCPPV
Kind of experiment: Inhibition of human recombinant soluble His-tagged beta3-GalT5 expressed in insect cells using GlcNAcbeta-Bn as substrate at 0.5 mM after 1 hr relative to control. Put shortly:
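Soluble His-tagged human β3-GalT5 expressed in insect cells and purified, 0.37 µg. Acceptor 0.5 mM GlcNAcβ-Bn, donor 0.5 mM UDP-Gal, inhibitor 0.5 mM bis-imidazolium salt in 10% ethanol. 1 h at 37 °C. Product isolated on AG1-X8 resin and counted by scintillation. % inhibition versus no-inhibitor control; blanks lacked acceptor. Mean ± SD of replicates.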

On to `C[n+]1ccn(CCCCCCCCCCCCCCCCCCCCn2cc[n+](C)c2)c1`, for which the inhibition in experiment [1] is 80% and 94.4%; in experiment [2] it was less than 1%; in experiment [3], 79.2% and 84%.
